Experiments:
RIPK1 [1] = molecular target: T1, RIPK1 (Homo sapiens, UniProt Q13546); experiment: In vitro inhibition of RIPK1 activity in iPSC‐derived microglia; type: cell-based
T1 sequence (Q13546 1-671): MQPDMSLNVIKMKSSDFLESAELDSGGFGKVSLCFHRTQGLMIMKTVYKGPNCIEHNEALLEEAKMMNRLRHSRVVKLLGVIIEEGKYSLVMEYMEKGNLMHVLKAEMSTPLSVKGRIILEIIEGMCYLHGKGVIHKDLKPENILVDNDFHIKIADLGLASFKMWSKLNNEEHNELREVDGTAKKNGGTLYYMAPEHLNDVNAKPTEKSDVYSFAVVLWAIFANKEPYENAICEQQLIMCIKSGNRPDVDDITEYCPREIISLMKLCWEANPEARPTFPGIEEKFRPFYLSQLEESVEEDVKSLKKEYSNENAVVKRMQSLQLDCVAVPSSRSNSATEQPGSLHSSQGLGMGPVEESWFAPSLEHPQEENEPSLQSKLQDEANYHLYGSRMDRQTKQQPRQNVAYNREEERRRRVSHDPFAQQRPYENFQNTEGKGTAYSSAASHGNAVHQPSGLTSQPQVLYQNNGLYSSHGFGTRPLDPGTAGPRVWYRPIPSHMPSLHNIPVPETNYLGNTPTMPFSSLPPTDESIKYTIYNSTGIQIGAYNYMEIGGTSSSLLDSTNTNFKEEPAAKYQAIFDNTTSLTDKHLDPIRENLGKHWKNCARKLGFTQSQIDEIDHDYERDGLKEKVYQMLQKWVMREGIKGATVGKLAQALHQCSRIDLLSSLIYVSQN

RIPK1 [2] = molecular target: T1, RIPK1; experiment: pS166‐RIPK1 inhibition in PBMC lysates, MAD; type: in vivo; settings: MAD all dose groups
Outline: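 Blood was drawn predose on day −1 or 1, on day 7, on day 14 predose and 1, 3, 5 and 8 h postdose, and once on days 15 and 16. Subjects received 14‑day oral q.d./b.i.d. dosing or placebo. PBMCs were isolated and pS166‑RIPK1 measured in lysates. Percent change from baseline was summarised as median (Q1–Q3) per dose group and time.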

RIPK1 [3] = molecular target: T1, RIPK1; experiment: In vitro inhibition of RIPK1 activity in human PBMCs; type: cell-based
Safety, TEAEs, MAD = type: in vivo, human
Outline: (§1)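 Safety population: all participants exposed to study drug, followed from first dose to the end‑of‑study visit. Assessments covered physical and neurological exams, AEs, SAEs and AESIs (seizure, ALT ≥2×ULN, QTc ≥500 ms, pregnancy, overdose). Lab, vital‑sign and 12‑lead/Holter ECG abnormalities were also recorded. Coding used MedDRA 23.1 (part 1) or 24.0 (part 2), with severity graded 1–4 per FDA guidance. Counts were summarised per dose group, with placebo pooled.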

Safety, TEAEs, PK‐CSF = type: in vivo, human; settings: for ALT increase (AESI), one participant: PK‐CSF 10 mg
Outline: as §1

Plasma PK, MAD = type: in vivo, human; settings: for half-life: T 1/2z; for Tmax: T max, median (range)
Outline: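 Oral capsules were given for 14 days (q.d. or b.i.d.) after an overnight fast of ≥8 h, with 2 h fasting post‑dose. Plasma was sampled predose and at 10–11 postdose times on days 1 and 14, predose on days 2, 3, 5, 7 and 11, and once on days 15–17. Quantification was by HPLC‑MS (LLOQ 1 ng/mL). AUCtau used tau 12 h (b.i.d.) or 24 h (q.d.). Accumulation was assessed by a linear model on log ratio and steady state by a nonlinear model on Ctrough.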

Plasma PK, SAD = type: in vivo, human; settings: for CL/F, geometric mean (%CV): fasting
Outline: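 Healthy adults received a single fasted oral capsule dose (10–40 mg) or placebo; fasting was overnight ≥8 h and 2 h post‑dose. Plasma was sampled predose, at 10 postdose times on day 1 and once each on days 2 and 3, and quantified by HPLC‑MS (LLOQ 1 ng/mL). Cmax, Tmax, AUClast, AUC, t1/2z, CL/F and Vz/F were computed. Dose proportionality was tested with a linear model.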

[4] = both, human, plasma, oral, 10 mg
[5] = both, human, plasma, oral, 20 mg
[6] = both, human, plasma, oral, 30 mg
[7] = both, human, plasma, oral, 40 mg

## CC(C)(C(=O)N1CCOc2c(C#N)cncc2C1)C(F)F [SAR443820]
RIPK1 [1]
  IC50: 1.6 nM
RIPK1 [2]; 48 h post last dosing
  pS166‐RIPK1 inhibition in PBMC lysates: less inhibition of RIPK1 phosphorylation
RIPK1 [2]; day 14, up to 24 h post last morning dosing
  pS166‐RIPK1 inhibition in PBMC lysates: greater than 80%
RIPK1 [3]
  IC50: 3.16 nM
Safety, TEAEs, MAD; MAD 10 mg QD (n = 8)
  Any TEAE, n (%): 4 (50.0) n (%)
  Any grade ≥3 TEAE, n (%): 0 n (%)
  Any treatment‐emergent AESI, n (%): 0 n (%)
  Any treatment‐emergent SAE, n (%): 0 n (%)
Safety, TEAEs, MAD; MAD 15 mg BID (n = 8)
  Any TEAE, n (%): 6 (75.0) n (%)
  Any grade ≥3 TEAE, n (%): 0 n (%)
  Any treatment‐emergent AESI, n (%): 1 (12.5) n (%)
  Any treatment‐emergent SAE, n (%): 0 n (%)
Safety, TEAEs, MAD; MAD 15 mg b.i.d.
  Concomitant AST increase, one participant: 1.43 ULN
Safety, TEAEs, MAD; MAD 15 mg b.i.d., day 9
  ALT increase (AESI), one participant: 2.29 ULN
Safety, TEAEs, MAD; MAD 15 mg b.i.d., day 15 (24 h post last dosing)
  ALT increase (AESI), one participant: 2.71 ULN
Safety, TEAEs, MAD; MAD 20 mg BID (n = 8)
  Any TEAE, n (%): 4 (50.0) n (%)
  Any grade ≥3 TEAE, n (%): 0 n (%)
  Any treatment‐emergent AESI, n (%): 0 n (%)
  Any treatment‐emergent SAE, n (%): 0 n (%)
Safety, TEAEs, MAD; MAD 20 mg QD (n = 8)
  Any TEAE, n (%): 3 (37.5) n (%)
  Any grade ≥3 TEAE, n (%): 0 n (%)
  Any treatment‐emergent AESI, n (%): 0 n (%)
  Any treatment‐emergent SAE, n (%): 0 n (%)
Safety, TEAEs, PK‐CSF; PK-CSF 10 mg (n = 6)
  Any TEAE, n (%): 4 (66.7) n (%)
  Any grade ≥3 TEAE, n (%): 0 n (%)
  Any treatment‐emergent AESI, n (%): 1 (16.7) n (%)
  Any treatment‐emergent SAE, n (%): 0 n (%)
Safety, TEAEs, PK‐CSF; PK-CSF 40 mg (n = 6)
  Any TEAE, n (%): 6 (100.0) n (%)
  Any grade ≥3 TEAE, n (%): 1 (16.7) n (%)
  Any treatment‐emergent AESI, n (%): 0 n (%)
  Any treatment‐emergent SAE, n (%): 1 (16.7) n (%)
Safety, TEAEs, PK‐CSF; day 2
  ALT increase (AESI), one participant: 1.5 ULN
Safety, TEAEs, PK‐CSF; day 7 (end‐of‐study visit)
  ALT increase (AESI), one participant: 2.4 ULN
Plasma PK, MAD; MAD 10 mg q.d., day 14
  CLss/F, geometric mean (%CV): 7.08 (25.9) L/h
Plasma PK, MAD; MAD 15 mg b.i.d., day 14
  CLss/F, geometric mean (%CV): 9.16 (30.0) L/h
Plasma PK, MAD; MAD 20 mg b.i.d., day 14
  CLss/F, geometric mean (%CV): 9.27 (24.9) L/h
Plasma PK, MAD; MAD 20 mg q.d., day 14
  CLss/F, geometric mean (%CV): 9.40 (22.2) L/h
Plasma PK, MAD; b.i.d. cohorts, day 14 vs day 1
  Overall accumulation, C max and AUCtau: around 1.5 fold
Plasma PK, MAD; both, human, plasma, oral, 10 mg, C max, geometric mean (%CV), MAD 10 mg q.d., day 14
  Cmax: 158 ng/mL
Plasma PK, MAD; both, human, plasma, oral, 10 mg, geometric mean (%CV), MAD 10 mg q.d., day 14
  half-life: 8.87 h
Plasma PK, MAD; both, human, plasma, oral, 10 mg, MAD 10 mg q.d., day 14
  Tmax: 1 h
Plasma PK, MAD; both, human, plasma, oral, 15 mg, geometric mean (%CV), MAD 15 mg b.i.d., day 14
  half-life: 7.21 h
Plasma PK, MAD; both, human, plasma, oral, 15 mg, MAD 15 mg b.i.d., day 1
  Tmax: 1 h
Plasma PK, MAD; both, human, plasma, oral, 15 mg, MAD 15 mg b.i.d., day 14
  Tmax: 1 h
Plasma PK, MAD; both, human, plasma, oral, 20 mg, geometric mean (%CV), MAD 20 mg b.i.d., day 14
  half-life: 7.37 h
Plasma PK, MAD; both, human, plasma, oral, 20 mg, geometric mean (%CV), MAD 20 mg q.d., day 14
  half-life: 8.53 h
Plasma PK, MAD; both, human, plasma, oral, 20 mg, MAD 20 mg b.i.d., day 14
  Tmax: 1 h
Plasma PK, MAD; both, human, plasma, oral, 20 mg, MAD 20 mg q.d., day 14
  Tmax: 2 h
Plasma PK, SAD; SAD 10 mg single dose
  CL/F, geometric mean (%CV): 8.56 (37.8) L/h
Plasma PK, SAD; SAD 20 mg single dose
  CL/F, geometric mean (%CV): 8.28 (21.4) L/h
Plasma PK, SAD; SAD 30 mg single dose
  CL/F, geometric mean (%CV): 12.3 (44.7) L/h
Plasma PK, SAD; SAD 40 mg single dose
  CL/F, geometric mean (%CV): 7.72 (36.1) L/h
Plasma PK, SAD; SAD between 10 mg and 40 mg
  Dose proportionality of exposure: no major deviation from dose proportionality
Plasma PK, SAD; both, human, plasma, oral
  Tmax: 1 to 1.5 h
  half-life: 5.7 to 8 h
Plasma PK, SAD; [4]
  AUC(0-t): 1120 ng·h/mL
  Vd/F: 98.4 L
  half-life: 7.97 h
Plasma PK, SAD; [5]
  Cmax: 241 ng/mL
  Tmax: 1.5 h
  Vd/F: 89.4 L
  half-life: 7.48 h
Plasma PK, SAD; [6]
  Tmax: 1 h
  Vd/F: 101 L
  half-life: 5.7 h
Plasma PK, SAD; [7]
  Tmax: 1.5 h
  Vd/F: 70.1 L
  half-life: 6.29 h

Reference: paper PMC10772668 (Clinical and Translational Science, 2023)
